From publication PMC7661742 (Molecular cancer therapeutics, 2020)

Columns and labels:
[1] = molecular target: CDK19 (Homo sapiens, UniProt Q9BWU1); assay: SelectScreen Kinase Profiling, CDK19; format: biochemical
Summary of the method: (§1)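 Kinases were run in a commercial kinase profiling service. Single-point tests used 1 μM test compound at the ATP concentration specified per kinase. IC50 curves started at 20 μM, followed by 10 subsequent […] dilution steps.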

[2] = molecular target: CDK1 (Homo sapiens, UniProt P06493); assay: SelectScreen Kinase Profiling, CDK1; format: biochemical
Summary of the method: as §1

[3] = molecular target: CDK2 (Homo sapiens, UniProt P24941); assay: SelectScreen Kinase Profiling, CDK2; format: biochemical
Summary of the method: as §1

[4] = molecular target: CDK4 (Homo sapiens, UniProt P11802); assay: SelectScreen Kinase Profiling, CDK4; format: biochemical
Summary of the method: as §1

[5] = molecular target: CDK6 (Homo sapiens, UniProt Q00534); assay: SelectScreen Kinase Profiling, CDK6; format: biochemical
Summary of the method: as §1

[6] = molecular target: CDK7 (Homo sapiens, UniProt P50613); assay: SelectScreen Kinase Profiling, CDK7; format: biochemical
Summary of the method: as §1

[7] = molecular target: CDK9 (Homo sapiens, UniProt P50750); assay: SelectScreen Kinase Profiling, CDK9; format: biochemical
Summary of the method: as §1

[8] = test system: granzyme B-positive murine spleen-derived NK cells; assay: Modulation of granzyme B in mouse splenocytes; format: cell-based; settings: murine spleen-derived NK cells activated with IL-15 in vitro; 150 nmol/l, 44 h
Summary of the method: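 Cells received 2.5 ng/ml IL-15, 150 nmol/l test compound, or both, for 44 h at 37°C and 5% CO2. Protein transport inhibitor was present for the last 4 h. Cells were stained for CD3ε, NK1.1 and intracellular granzyme B after fix/perm and gated viable CD3−NK1.1+GZMB+ (3–6 mice per group).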

[9] = test system: perforin secretion from NK92MI cells; assay: Perforin release assay; format: cell-based, human; settings: 24 h, ELISA
Summary of the method: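 NK92MI cells were seeded at 40.000 cells/well with test compound over a concentration range and held 24 h at 37°C, humidified, 5% CO2. IL-15 (50 ng/ml) served as positive control. Secreted perforin in supernatants was quantified by ELISA.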

[10] = test system: MC-38 cells; assay: Viability assay, MC-38; format: cell-based, mouse
Summary of the method: (§2)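 Mouse tumour cells were plated in 96-well plates with CDK8/19 inhibitor over a concentration range, with 72 h or 120 h timing depending on the growth of each line. Cells were held at 37°C, humidified, 5% CO2. Viability was read by CellTiter-Glo luminescence or AlamarBlue, and curves were fitted by iterative sigmoidal analysis.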

[11] = test system: B16-F10 cells; assay: Viability assay, B16-F10; format: cell-based, mouse
Summary of the method: as §2

[12] = test system: EMT6 cells; assay: Viability assay, EMT6; format: cell-based, mouse
Summary of the method: as §2

[13] = test system: primary leukemia cells from chronic lymphocytic leukemia patients; assay: CD20-mediated ADCC with rituximab on primary CLL cells; format: cell-based, human
Summary of the method: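 Primary CLL cells and autologous PBMCs from patients were cultured 48 h with rituximab (10 μg/ml) plus CDK8/19 inhibitor or vehicle. Leukemia-cell depletion was counted by flow cytometry against PKH26 reference microbeads and normalised to the mean of DMSO controls (n=5). The no-NK arm used CLL cells pretreated 48 h with vehicle or inhibitor, then 4 h with vehicle or rituximab. Cell death was read by flow cytometry (n=4).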

[14] = Mouse pharmacokinetics; format: in vivo; settings: mice
Summary of the method: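 C57BL/6 mice (n=3 per group) were given test compound orally at 25 mg/kg or intravenously at 1 mg/kg. Plasma concentrations were measured by LC-MS at set time points after dosing.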

[15] = Metabolic stability; format: in vitro ADME; settings: compared with Compound 2
Summary of the method: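 Test compound was incubated with cryopreserved hepatocytes, and compound depletion was quantified over 240 min by LC/MS/MS. In vivo hepatic clearance was predicted from depletion using the well-stirred model.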

[16] = test system: STAT1^S727 phosphorylation; format: in vivo, mouse; settings: daily oral dose of 10 mg/kg, for at least 6 h
[17] = test system: B16-F10-luc2 melanoma; assay: In vivo efficacy, B16-F10-luc2 syngeneic melanoma model; settings: 10 mg/kg daily oral
Summary of the method: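 Female C57BL/6N mice received 100 thousand B16-F10-luc2 cells intravenously. They were randomized by body weight on day 5, 10 mice per group, then dosed orally once daily. Tumor burden was read as average radiance by luciferase in vivo imaging, alongside survival and body weight. TGI = [1-((treated(final) – treated(Day1))/(control(final) – control(Day1)))] * 100%.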

[18] = test system: MC38 tumors; assay: In vivo efficacy, MC-38 murine syngeneic colon adenocarcinoma model; set-up: species or system mouse; settings: BI-1347 10 mg/kg daily oral; anti-PD-1 10 mg/kg i.p. twice weekly
Summary of the method: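 Female C57BL/6N mice were implanted subcutaneously with 100 thousand MC38 cells and randomized by body weight on day 3, 5 mice per group. The anti-PD-1 was rat IgG2a anti-mouse PD-1 (RMP1–14). Readouts were response and TGI at day 20 and complete responses at study end. Groups were compared by one-tailed, non-adjusted Mann Whitney test.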

[19] = test system: EMT6 tumors; assay: In vivo efficacy, EMT6 murine mammary carcinoma model; set-up: species or system mouse; settings: BI-1347 monotherapy

CDK9, sequence (P50750 whole entry): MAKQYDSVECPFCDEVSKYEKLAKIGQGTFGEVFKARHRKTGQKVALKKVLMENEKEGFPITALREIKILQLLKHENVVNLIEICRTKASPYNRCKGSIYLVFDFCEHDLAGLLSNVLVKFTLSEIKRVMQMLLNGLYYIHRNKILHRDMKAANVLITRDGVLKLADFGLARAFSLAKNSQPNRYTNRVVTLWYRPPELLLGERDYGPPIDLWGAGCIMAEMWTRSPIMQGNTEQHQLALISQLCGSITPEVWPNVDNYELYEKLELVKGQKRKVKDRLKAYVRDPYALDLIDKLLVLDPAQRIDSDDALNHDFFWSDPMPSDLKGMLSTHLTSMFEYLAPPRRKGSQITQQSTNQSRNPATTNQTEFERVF
CDK9, sequence (O60563 whole entry partner): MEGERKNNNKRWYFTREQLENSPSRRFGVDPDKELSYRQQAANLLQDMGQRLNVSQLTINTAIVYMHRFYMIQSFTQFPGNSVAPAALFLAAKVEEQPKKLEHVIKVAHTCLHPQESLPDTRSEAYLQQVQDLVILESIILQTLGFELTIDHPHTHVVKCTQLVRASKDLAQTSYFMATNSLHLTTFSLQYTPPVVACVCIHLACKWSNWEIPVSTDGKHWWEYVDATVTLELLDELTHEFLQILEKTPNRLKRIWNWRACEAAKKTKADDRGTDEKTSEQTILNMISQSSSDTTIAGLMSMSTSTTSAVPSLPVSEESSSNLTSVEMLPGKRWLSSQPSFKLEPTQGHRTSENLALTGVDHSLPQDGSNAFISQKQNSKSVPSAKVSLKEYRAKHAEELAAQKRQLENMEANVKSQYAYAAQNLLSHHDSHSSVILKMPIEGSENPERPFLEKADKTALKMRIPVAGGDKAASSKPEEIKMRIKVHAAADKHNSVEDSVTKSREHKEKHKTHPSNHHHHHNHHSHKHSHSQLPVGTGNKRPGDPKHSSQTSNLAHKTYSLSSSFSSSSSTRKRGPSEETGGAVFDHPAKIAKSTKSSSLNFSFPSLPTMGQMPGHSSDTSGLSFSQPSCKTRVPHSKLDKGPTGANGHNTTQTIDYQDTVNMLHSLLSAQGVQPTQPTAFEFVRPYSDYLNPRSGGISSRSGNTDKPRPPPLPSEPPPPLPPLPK
CDK1, sequence (P06493 whole entry): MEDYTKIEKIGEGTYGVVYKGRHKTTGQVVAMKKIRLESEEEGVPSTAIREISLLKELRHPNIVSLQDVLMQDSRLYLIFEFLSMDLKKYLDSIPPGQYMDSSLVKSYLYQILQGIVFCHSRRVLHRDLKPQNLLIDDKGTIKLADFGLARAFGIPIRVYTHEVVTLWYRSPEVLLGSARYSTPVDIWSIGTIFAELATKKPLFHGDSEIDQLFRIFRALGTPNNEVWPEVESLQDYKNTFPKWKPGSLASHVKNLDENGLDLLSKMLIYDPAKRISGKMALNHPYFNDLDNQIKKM
CDK1, sequence (P14635 whole entry partner): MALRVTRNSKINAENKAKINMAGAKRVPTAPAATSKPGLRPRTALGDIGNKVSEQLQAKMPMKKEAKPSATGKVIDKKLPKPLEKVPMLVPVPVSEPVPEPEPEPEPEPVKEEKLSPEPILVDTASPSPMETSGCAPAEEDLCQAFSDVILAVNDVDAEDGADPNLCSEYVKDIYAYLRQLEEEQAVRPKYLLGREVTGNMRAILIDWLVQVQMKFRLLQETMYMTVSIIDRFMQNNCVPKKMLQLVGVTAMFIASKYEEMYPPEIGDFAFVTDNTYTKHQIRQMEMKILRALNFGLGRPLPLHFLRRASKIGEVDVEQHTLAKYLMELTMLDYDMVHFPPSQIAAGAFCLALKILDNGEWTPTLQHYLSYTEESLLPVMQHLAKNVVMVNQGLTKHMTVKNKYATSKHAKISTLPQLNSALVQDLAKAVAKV
CDK19, sequence (Q9BWU1 whole entry): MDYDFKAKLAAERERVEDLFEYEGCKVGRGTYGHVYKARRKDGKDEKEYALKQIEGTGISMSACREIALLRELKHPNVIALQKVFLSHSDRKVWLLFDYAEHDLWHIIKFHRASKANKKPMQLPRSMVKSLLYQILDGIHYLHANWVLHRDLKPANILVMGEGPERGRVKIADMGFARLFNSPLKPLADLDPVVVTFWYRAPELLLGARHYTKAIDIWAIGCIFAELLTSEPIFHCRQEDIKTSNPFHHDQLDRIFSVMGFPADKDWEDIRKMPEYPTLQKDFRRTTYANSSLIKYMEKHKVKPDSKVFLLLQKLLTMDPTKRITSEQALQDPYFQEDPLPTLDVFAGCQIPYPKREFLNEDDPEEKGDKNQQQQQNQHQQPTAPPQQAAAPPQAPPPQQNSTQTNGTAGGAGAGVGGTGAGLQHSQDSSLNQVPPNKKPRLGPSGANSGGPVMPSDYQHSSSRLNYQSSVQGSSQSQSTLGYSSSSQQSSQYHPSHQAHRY
CDK7, sequence (P50613 whole entry): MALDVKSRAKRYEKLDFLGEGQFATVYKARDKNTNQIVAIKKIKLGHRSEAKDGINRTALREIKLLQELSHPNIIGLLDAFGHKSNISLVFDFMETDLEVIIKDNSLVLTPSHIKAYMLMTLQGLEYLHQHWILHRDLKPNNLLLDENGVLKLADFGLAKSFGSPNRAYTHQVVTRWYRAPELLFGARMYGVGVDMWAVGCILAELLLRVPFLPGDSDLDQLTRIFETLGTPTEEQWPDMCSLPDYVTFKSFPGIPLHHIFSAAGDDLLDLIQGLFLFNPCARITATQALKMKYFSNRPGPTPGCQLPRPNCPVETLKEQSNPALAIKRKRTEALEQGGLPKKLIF
CDK7, sequence (P51946 whole entry partner): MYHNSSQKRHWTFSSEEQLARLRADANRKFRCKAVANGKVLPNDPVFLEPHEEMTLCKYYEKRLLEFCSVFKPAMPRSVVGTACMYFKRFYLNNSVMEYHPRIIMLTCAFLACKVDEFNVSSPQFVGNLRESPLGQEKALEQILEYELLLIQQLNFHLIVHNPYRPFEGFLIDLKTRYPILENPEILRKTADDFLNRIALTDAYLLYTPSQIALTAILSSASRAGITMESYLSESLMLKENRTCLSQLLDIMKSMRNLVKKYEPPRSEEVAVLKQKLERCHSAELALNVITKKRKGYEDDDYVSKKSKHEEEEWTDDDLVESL
CDK7, sequence (P51948 whole entry partner): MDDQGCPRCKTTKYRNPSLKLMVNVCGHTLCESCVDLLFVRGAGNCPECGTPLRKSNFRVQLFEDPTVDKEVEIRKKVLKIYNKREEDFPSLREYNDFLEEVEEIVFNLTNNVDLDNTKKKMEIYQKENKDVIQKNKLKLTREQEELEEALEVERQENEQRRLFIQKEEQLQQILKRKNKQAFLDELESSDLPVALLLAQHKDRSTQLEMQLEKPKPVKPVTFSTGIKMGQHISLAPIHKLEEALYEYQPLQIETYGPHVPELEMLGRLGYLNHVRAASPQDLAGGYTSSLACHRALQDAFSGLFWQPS
CDK6, sequence (Q00534 whole entry): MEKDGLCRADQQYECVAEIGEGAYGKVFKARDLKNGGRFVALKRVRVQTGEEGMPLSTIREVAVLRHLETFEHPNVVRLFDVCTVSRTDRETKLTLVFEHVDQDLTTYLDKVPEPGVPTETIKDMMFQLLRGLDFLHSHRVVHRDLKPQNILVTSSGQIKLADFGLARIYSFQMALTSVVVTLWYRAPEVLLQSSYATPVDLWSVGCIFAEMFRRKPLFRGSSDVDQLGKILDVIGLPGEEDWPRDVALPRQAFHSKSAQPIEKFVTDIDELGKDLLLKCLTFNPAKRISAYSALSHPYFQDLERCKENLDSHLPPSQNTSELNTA
CDK6, sequence (P24385 whole entry partner): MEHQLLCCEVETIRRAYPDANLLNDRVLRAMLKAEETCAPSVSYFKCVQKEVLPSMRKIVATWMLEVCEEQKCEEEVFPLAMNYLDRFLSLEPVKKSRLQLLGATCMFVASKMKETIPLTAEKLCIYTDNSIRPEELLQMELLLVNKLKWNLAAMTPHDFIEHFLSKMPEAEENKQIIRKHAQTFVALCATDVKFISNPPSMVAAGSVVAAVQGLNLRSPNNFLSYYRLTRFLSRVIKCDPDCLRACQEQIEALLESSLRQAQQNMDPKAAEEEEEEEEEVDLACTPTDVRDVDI
CDK4, sequence (P11802 whole entry): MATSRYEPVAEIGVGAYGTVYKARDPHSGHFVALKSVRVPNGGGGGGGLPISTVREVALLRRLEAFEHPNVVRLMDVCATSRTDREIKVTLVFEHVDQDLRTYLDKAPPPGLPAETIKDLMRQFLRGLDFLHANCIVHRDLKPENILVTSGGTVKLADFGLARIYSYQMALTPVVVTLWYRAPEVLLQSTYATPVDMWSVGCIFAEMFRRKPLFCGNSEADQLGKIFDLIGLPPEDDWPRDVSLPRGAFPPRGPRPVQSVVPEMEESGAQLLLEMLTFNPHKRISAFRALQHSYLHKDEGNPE
CDK4, sequence (P24385 whole entry partner): as the sequence (P24385 whole entry partner) above

CN(C)C(=O)Cn1cc(-c2ccc(-c3cncc4ccccc34)cc2)cn1 [BI-1347]
IC50 [1]: < 1 µM | inhibition of CDK1 [2]: no inhibition | inhibition of CDK2 [3]: no inhibition | inhibition of CDK4 [4]: no inhibition | inhibition of CDK6 [5]: no inhibition | inhibition of CDK7 [6]: no inhibition | inhibition of CDK9 [7]: no inhibition | increase of the proportion of granzyme B-positive NK cells [8]: approximately 4 fold | perforin levels in the supernatant [9]: increased perforin levels | in vitro sensitivity [10]: resistant | in vitro sensitivity [11]: resistant | in vitro sensitivity [12]: resistant | ADCC mediated depletion of primary leukemia cells by rituximab ([13]; in presence of PBMCs, 48 h): enhances | enhanced ADCC effect in absence of NK cells ([13]; purified CLL cells with rituximab, no NK cells): not observed | exposure and bioavailability (F) after p.o. dosing [14]: Excellent exposure and bioavailability | plasma concentration 24 h after dosing relative to the CDK8 IC50 ([14]; 25 mg/kg p.o.): around 100 fold | clearance ([14]; i.v. administration): 14 % QH | metabolic stability in vitro and in vivo [15]: higher metabolic stability | reduction of phosphorylation of STAT1^S727 [16]: 60% | median survival advantage compared to vehicle-treated animals [17]: 4 days | tolerability (body weight) [17]: well tolerated with minimal effect on body weight | tumor growth inhibition (TGI) ([17]; day 23): 94% | tumor growth inhibition (TGI) ([17]; day 29): 88% | mice surviving until day 42 ([17]; all control mice sacrificed by day 32): 2/10 | CR [@ end of study, number of mice] [18]: 0/5 | Response [@ d20, number of mice] [18]: 2/5 | median survival ([19]; 5 days on / 5 days off intermittent scheduling): 26 days | median survival ([19]; daily oral 10 mg/kg, control 22 days): 22.5 days
